Assay results taken from ChEMBL document CHEMBL1926651, “Design, synthesis, antiviral and cytostatic evaluation of novel isoxazolidine nucleotide analogues with a 1,2,3-triazole linker” (Eur J Med Chem, 2012).
Activity calls are given as the source filed them. The calls are words filed in the database; no cut-off is given here.

How the values were obtained:
CCRF-CEM = experiment: Cytotoxicity against human CEM cells 3 days by coulter counting; type: functional; details: 72 h
Outline: (§1)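 Cells were suspended at 300,000–500,000 cells/mL and added 1:1 to compound dilutions. Incubation was at 37 °C, 2 days for L1210 and 3 days for CEM, HeLa and HEL. Cells were counted with a Coulter counter. CC50 is the concentration inhibiting cell proliferation by 50%.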

Human alphaherpesvirus 1 [1] = experiment: Antiviral activity against thymidine kinase-deficient acv-resistant Herpes simplex virus 1 KOS infected in human HEL cells assessed as inhibition of viral plaque formation at 250 uM; type: functional, organism-based
[2] = system: Human immunodeficiency virus 1; experiment: Antiviral activity against Human immunodeficiency virus 1 infected in human CEM cells assessed as inhibition of virus-induced giant cell formation after 4 days by microscopic analysis; type: functional, organism-based; details: CCRF-CEM
Outline: (§2)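 CEM cells at about 3 × 10⁵ cells/cm³ were infected with 100 CCID50/mL of HIV-1(IIIB) or HIV-2(ROD), then seeded into wells holding test compound dilutions. After 4 days at 37 °C, virus-induced giant cell formation was scored microscopically.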

[3] = system: Respiratory syncytial virus; experiment: Antiviral activity against Respiratory syncytial virus infected in human HeLa cells assessed as inhibition of viral plaque formation at 250 uM; type: functional, organism-based
Outline: (§3)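 Confluent host cell monolayers were inoculated with 100 CCID50 of virus in the presence of test compound at serial dilutions (250, 50, 10, … μM). Viral cytopathicity was scored once it reached completion in untreated virus-infected controls.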

Human respirovirus 3 = experiment: Antiviral activity against Parainfluenza-3 virus infected in african green monkey Vero cells assessed as inhibition of viral plaque formation at 250 uM; type: functional, organism-based; outline: as §3
HeLa = experiment: Cytotoxicity against human HeLa cells 3 days by coulter counting; type: functional; details: 72 h; outline: as §1
Human alphaherpesvirus 1 [4] = experiment: Antiviral activity against Herpes simplex virus 1 KOS infected in human HEL cells assessed as inhibition of viral plaque formation at 250 uM; type: functional, organism-based; outline: as §3
Punta Toro virus = experiment: Antiviral activity against Punta Toro virus infected in african green monkey Vero cells assessed as inhibition of viral plaque formation at 250 uM; type: functional, organism-based
Human betaherpesvirus 5 [5] = experiment: Antiviral activity against Human cytomegalovirus Davis infected in human HEL cells assessed as inhibition of viral plaque formation at 250 uM; type: functional, organism-based
HEL = experiment: Cytotoxicity against human HEL cells 3 days by coulter counting; type: functional; details: 72 h; outline: as §1
Coxsackievirus B4 [6] = experiment: Antiviral activity against Coxsackievirus B4 infected in african green monkey Vero cells assessed as inhibition of viral plaque formation at 250 uM; type: functional, organism-based; outline: as §3
L1210 = experiment: Cytotoxicity against mouse L1210 cells 2 days by coulter counting; type: functional; details: L1210, 48 h; outline: as §1
[7] = system: Mammalian orthoreovirus 1; experiment: Antiviral activity against Reovirus-1 infected in african green monkey Vero cells assessed as inhibition of viral plaque formation at 250 uM; type: functional, organism-based; outline: as §3
Human alphaherpesvirus 3 [8] = experiment: Antiviral activity against thymidine kinase-positive Varicella Zoster virus Oka infected in human HEL cells assessed as inhibition of viral plaque formation at 250 uM; type: functional, cell-based; details: strain Oka vaccine
Sindbis virus = experiment: Antiviral activity against Sindbis virus infected in african green monkey Vero cells assessed as inhibition of viral plaque formation at 250 uM; type: functional, organism-based; outline: as §3
Felid alphaherpesvirus 1 = experiment: Antiviral activity against Felid herpesvirus 1 infected in CrFK cells assessed as inhibition of viral plaque formation at 250 uM; type: functional, organism-based; outline: as §3
[9] = system: Vesicular stomatitis virus; experiment: Antiviral activity against Vesicular stomatitis virus infected in human Hela cells assessed as inhibition of viral plaque formation at 250 uM; type: functional, organism-based
Human betaherpesvirus 5 [10] = experiment: Antiviral activity against Human cytomegalovirus AD169 infected in human HEL cells assessed as inhibition of viral plaque formation at 250 uM; type: functional, organism-based
Vaccinia virus = experiment: Antiviral activity against Vaccinia virus infected in human HEL cells assessed as inhibition of viral plaque formation at 250 uM; type: functional, organism-based; details: Orthopoxvirus vaccinia; outline: as §3
[11] = system: Human immunodeficiency virus 2; experiment: Antiviral activity against Human immunodeficiency virus 2 infected in human CEM cells assessed as inhibition of virus-induced giant cell formation after 4 days by microscopic analysis; type: functional, organism-based; details: CCRF-CEM; outline: as §2
Human alphaherpesvirus 2 = experiment: Antiviral activity against Herpes simplex virus 2 G infected in human HEL cells assessed as inhibition of viral plaque formation at 250 uM; type: functional, organism-based; details: strain G
Coxsackievirus B4 [12] = experiment: Antiviral activity against Coxsackievirus B4 infected in human HeLa cells assessed as inhibition of viral plaque formation at 250 uM; type: functional, organism-based; outline: as §3
Human alphaherpesvirus 3 [13] = experiment: Antiviral activity against thymidine kinase-deficient Varicella Zoster virus 07/1 infected in human HEL cells assessed as inhibition of viral plaque formation at 250 uM; type: functional, organism-based
[14] = system: Vesicular stomatitis virus; experiment: Antiviral activity against Vesicular stomatitis virus infected in human HEL cells assessed as inhibition of viral plaque formation at 250 uM; type: functional, organism-based; outline: as §3
Feline coronavirus = experiment: Antiviral activity against Feline coronavirus infected in CrFK cells assessed as inhibition of viral plaque formation at 250 uM; type: functional, organism-based; outline: as §3

Compound	CC50 (CCRF-CEM) [µM]	Activity (Human alphaherpesvirus 1 [1])	Activity [2]	Activity [3]	Activity (Human respirovirus 3)	CC50 (HeLa) [µM]	Activity (Human alphaherpesvirus 1 [4])	Activity (Punta Toro virus)	Activity (Human betaherpesvirus 5 [5])	CC50 (HEL) [µM]	Activity (Coxsackievirus B4 [6])	CC50 (L1210) [µM]	Activity [7]	Activity (Human alphaherpesvirus 3 [8])	Activity (Sindbis virus)	Activity (Felid alphaherpesvirus 1)	Activity [9]	Activity (Human betaherpesvirus 5 [10])	Activity (Vaccinia virus)	Activity [11]	other results
CCOP(=O)(OCC)[C@@H]1C[C@@H](n2cc(Cn3cc(C)c(=O)[nH]c3=O)nn2)ON1C (relative stereo)	> 250	inactive	inactive	inactive	inactive	> 250	inactive	inactive	inactive	> 100	inactive	≥ 250	inactive	inactive	inactive	inactive	inactive	inactive	inactive	inactive	Activity (Human alphaherpesvirus 2): inactive; Activity (Coxsackievirus B4 [12]): inactive; Activity (Human alphaherpesvirus 3 [13]): inactive; Activity [14]: inactive; Activity (Feline coronavirus): inactive
CCOP(=O)(OCC)[C@@H]1C[C@@H](n2cc(Cn3ccc(NC(C)=O)nc3=O)nn2)ON1C (relative stereo)	> 250	inactive	inactive	inactive	inactive	> 250	inactive	inactive	inactive	> 100	inactive	≥ 250	inactive	inactive	inactive	inactive	inactive	inactive	inactive	inactive	Activity (Human alphaherpesvirus 2): inactive; Activity (Coxsackievirus B4 [12]): inactive; Activity (Human alphaherpesvirus 3 [13]): inactive; Activity [14]: inactive; Activity (Feline coronavirus): inactive
CCOP(=O)(OCC)[C@@H]1C[C@@H](n2cc(C(=O)OC)nn2)ON1C (relative stereo)	> 250	inactive	inactive	inactive	inactive	> 250	inactive	inactive	inactive	> 100	inactive	191	inactive	inactive	inactive	inactive	inactive	inactive	inactive	inactive	Activity (Human alphaherpesvirus 2): inactive; Activity (Coxsackievirus B4 [12]): inactive; Activity (Human alphaherpesvirus 3 [13]): inactive; Activity [14]: inactive; Activity (Feline coronavirus): inactive
CCOP(=O)(OCC)[C@@H]1C[C@H](n2cc(Cn3ccc(NC(C)=O)nc3=O)nn2)ON1C (relative stereo)	> 250	inactive	inactive	inactive	inactive	> 250	inactive	inactive	inactive	> 100	inactive	> 250	inactive	inactive	inactive	inactive	inactive	inactive	inactive	inactive	Activity (Human alphaherpesvirus 2): inactive; Activity (Coxsackievirus B4 [12]): inactive; Activity (Human alphaherpesvirus 3 [13]): inactive; Activity [14]: inactive; Activity (Feline coronavirus): inactive
CCOP(=O)(OCC)[C@@H]1C[C@H](n2cc(Cn3cnc4c(N)ncnc43)nn2)ON1C (relative stereo)	> 250	inactive	inactive	inactive	inactive	≥ 250	inactive	inactive	inactive	> 100	inactive	147	inactive	inactive	inactive	inactive	inactive	inactive	inactive	inactive	Activity (Human alphaherpesvirus 2): inactive; Activity (Coxsackievirus B4 [12]): inactive; Activity (Human alphaherpesvirus 3 [13]): inactive; Activity [14]: inactive; Activity (Feline coronavirus): inactive
CCOP(=O)(OCC)[C@@H]1C[C@H](n2cc(C(=O)OC)nn2)ON1C (relative stereo)	> 250	inactive	inactive	inactive	inactive	> 250	inactive	inactive	inactive	> 100	inactive	166	inactive	inactive	inactive	inactive	inactive	inactive	inactive	inactive	Activity (Human alphaherpesvirus 2): inactive; Activity (Coxsackievirus B4 [12]): inactive; Activity (Human alphaherpesvirus 3 [13]): inactive; Activity [14]: inactive; Activity (Feline coronavirus): inactive
